Data set [1] has as its system Rattus norvegicus. In words: Prevention of bone mineral density loss in ovariectomized immatured Sprague-Dawley rat osteoporosis model administered orally once daily for 5 times per week for 4 weeks. The format is functional, organism-based. A digest of the protocol: (§1)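 Female 8-week-old Sprague–Dawley (Crj: CD (SD)) rats, ovariectomized or sham-operated, n = 6 per group. From one day after surgery, oral dosing five times per week for 4 weeks; vehicle was medium-chain triglyceride at 1 mL/kg. Distal femur BMD read by dual-energy X-ray absorptiometry 24 h after the last dose. ΔBMD (%) = (treated − vehicle)/(sham − vehicle) × 100. Mean ± SE.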

The test system of data set [2] is Rattus norvegicus. The experiment in a line: Prevention of bone mineral density loss in ovariectomized immatured Sprague-Dawley rat osteoporosis model at 30 ng/kg, po once daily for 5 times per week for 4 weeks relative to control. The class given is functional. In outline: as §1
Data set [3] relates to Rattus norvegicus. In words: Toxicity in ovariectomized immatured Sprague-Dawley rat osteoporosis model assessed as effect on serum calcium level at 30 ng/kg, po once daily for 5 times per week for 4 weeks relative to control. The class given is organism-based. To be noted: in vivo, 3e-05 mg/kg, 672 h. A digest of the protocol:
(§2)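 Ovariectomized female 8-week-old Sprague–Dawley rats, n = 6 per group. Oral dosing five times per week for 4 weeks in medium-chain triglyceride (1 mL/kg). Vehicle-treated OVX and sham rats served as controls. Abdominal aortic blood drawn under ether 24 h after the last dose; serum calcium measured by autoanalyzer. ΔCa (%) = (treated − vehicle)/vehicle × 100. Mean ± SE.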

Data set [4] concerns Rattus norvegicus. The experiment in a line: Toxicity in ovariectomized immatured Sprague-Dawley rat osteoporosis model assessed as effect on serum calcium level at 10 ng/kg, po once daily for 5 times per week for 4 weeks relative to control. The class given is organism-based. To be noted: in vivo, 1e-05 mg/kg, 672 h. A digest of the protocol: as §2
Data set [5] deals with Rattus norvegicus. In words: Prevention of bone mineral density loss in ovariectomized immatured Sprague-Dawley rat osteoporosis model at 10 ng/kg, po once daily for 5 times per week for 4 weeks relative to control. The format is functional. A digest of the protocol:
as §1

Data set [6] in a line: Volume of distribution at steady state in Sprague-Dawley rat at 100 ug/kg, iv. The format is ADME, organism-based. The note with it: in vivo, 0.1 mg/kg, read-out: Vdss. A digest of the protocol:
(§3)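 Male Sprague–Dawley rats, 8 weeks old, fed, n = 3 per route. Single 100 µg/kg dose, iv in ethanol/Tween20/saline (10:2:88) or po in ethanol/MCT (1:9). Blood taken from the jugular vein and centrifuged to plasma. Drug extracted with diethyl ether and quantified by LC-MS/MS. Bioavailability given as F (%).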

The subject of data set [7] is Rattus norvegicus. In words: Toxicity in ovariectomized matured Sprague-Dawley rat osteoporosis model assessed as effect on serum calcium level at 12 ng/kg, po once daily for 5 times per week for 4 weeks relative to control. The format is organism-based. The note with it: in vivo, 1.2e-05 mg/kg, 672 h. A digest of the protocol: (§4)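 Female 8-month-old Sprague–Dawley rats, ovariectomized or sham-operated, n = 8 per group. Starting one day post-surgery, oral dosing at 0.75–12 ng/kg, five times per week for 4 weeks; vehicle was MCT at 1 mL/kg. At 24 h after the last dose, aortic blood was taken for serum calcium by autoanalyzer. Distal femur and lumbar spine BMD measured by DXA.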

Data set [8] is described as follows: AUC (infinity) in Sprague-Dawley rat at 100 ug/kg, po. The class given is ADME, organism-based. Further details: dose 100 ug/kg, time infinity, route oral. To be noted: plasma, 0.1 mg/kg. A digest of the protocol: as §3
Data set [9] can be described thus: Mean residence time in Sprague-Dawley rat at 100 ug/kg, iv. The class given is ADME, organism-based. To be noted: in vivo, 0.1 mg/kg. A digest of the protocol: as §3
In data set [10] the test system is Rattus norvegicus. In words: Prevention of bone mineral density loss in ovariectomized immatured Sprague-Dawley rat osteoporosis model at 40 ng/kg, po once daily for 5 times per week for 4 weeks relative to control. The format is functional. A digest of the protocol: as §1
Data set [11] in a line: Half life in Sprague-Dawley rat at 100 ug/kg, iv. The class given is ADME, organism-based. The note with it: in vivo, 0.1 mg/kg. In outline:
as §3

The subject of data set [12] is Rattus norvegicus. In words: Prevention of bone mineral density loss in distal femur of ovariectomized matured po dosed Sprague-Dawley rat osteoporosis model administered once daily for 5 times per week for 4 weeks. The class given is functional, organism-based. In outline: as §4
Data set [13] has as its system Rattus norvegicus. In words: Toxicity in ovariectomized matured Sprague-Dawley rat osteoporosis model assessed as effect on body weight at 0.75 to 12 ng/kg, po once daily for 5 times per week for 4 weeks. The format is organism-based. To be noted: in vivo, 672 h.
For data set [14], the system named is Rattus norvegicus. In words: Toxicity in ovariectomized immatured Sprague-Dawley rat osteoporosis model assessed as effect on serum calcium level at 20 ng/kg, po once daily for 5 times per week for 4 weeks relative to control. The class given is organism-based. The note with it: in vivo, 2e-05 mg/kg, 672 h. In outline: as §2
Data set [15] is described as follows: Cmax in Sprague-Dawley rat at 100 ug/kg, po. The format is ADME, organism-based. Further details: dose 100 ug/kg, route oral. The note with it: in vivo, 0.1 mg/kg. A digest of the protocol: as §3
A short description of data set [16]: Oral bioavailability in Sprague-Dawley rat at 100 ug/kg. To be noted: in vivo, 0.1 mg/kg. The format is ADME, organism-based. In outline: as §3
Data set [17] has as its system Rattus norvegicus. In words: Prevention of bone mineral density loss in ovariectomized immatured Sprague-Dawley rat osteoporosis model at 20 ng/kg, po once daily for 5 times per week for 4 weeks relative to control. The format is functional. In outline: as §1
For data set [18], the system named is Rattus norvegicus. In words: Toxicity in ovariectomized immatured Sprague-Dawley rat osteoporosis model assessed as effect on serum calcium level at 40 ng/kg, po once daily for 5 times per week for 4 weeks relative to control. The format is organism-based. To be noted: in vivo, 4e-05 mg/kg, 672 h. In outline: as §2
A short description of data set [19]: Mean residence time in Sprague-Dawley rat at 100 ug/kg, po. The class given is ADME, organism-based. To be noted: in vivo, 0.1 mg/kg. In outline:
as §3

Data set [20] can be described thus: Total clearance in Sprague-Dawley rat at 100 ug/kg, iv. The format is ADME, organism-based. The note with it: in vivo, 0.1 mg/kg. A digest of the protocol: as §3
Data set [21] in a line: Half life in Sprague-Dawley rat at 100 ug/kg, po. To be noted: in vivo, 0.1 mg/kg. The format is ADME, organism-based. A digest of the protocol:
as §3

The nature of data set [22]: AUC (infinity) in Sprague-Dawley rat at 100 ug/kg, iv. The class given is ADME, organism-based. Further details: dose 100 ug/kg, time infinity, route intravenous. To be noted: plasma, 0.1 mg/kg. In outline: as §3
In data set [23] the test system is Rattus norvegicus. In words: Toxicity in ovariectomized matured Sprague-Dawley rat osteoporosis model assessed as effect on serum calcium level at 0.75 to 6 ng/kg, po once daily for 5 times per week for 4 weeks relative to control. The format is organism-based. The note with it: in vivo, 672 h. A digest of the protocol:
as §4

Data set [24] deals with Salmonella typhimurium. The experiment in a line: Genotoxicity in Salmonella typhimurium by Ames test. The format is toxicity, organism-based. To be noted: salmonella enterica subsp. enterica serovar typhimurium.
Data set [25] in a line: Genotoxicity in micronucleus (unknown origin) by micronucleus assay.
Data set [26] has as its system Rattus norvegicus. In words: Prevention of bone mineral density loss in ovariectomized immatured Sprague-Dawley rat osteoporosis model at 80 ng/kg, po once daily for 5 times per week for 4 weeks relative to control. The format is functional. A digest of the protocol:
as §1

The subject of data set [27] is Rattus norvegicus. In words: Toxicity in ovariectomized immatured Sprague-Dawley rat osteoporosis model assessed as effect on serum calcium level at 80 ng/kg, po once daily for 5 times per week for 4 weeks relative to control. The class given is organism-based. The note with it: in vivo, 8e-05 mg/kg, 672 h. In outline: as §2
In data set [28] the test system is Rattus norvegicus. In words: Prevention of bone mineral density loss in ovariectomized immatured Sprague-Dawley rat osteoporosis model at 320 ng/kg, po once daily for 5 times per week for 4 weeks relative to control. The format is functional. A digest of the protocol:
as §1

Data set [29] deals with Rattus norvegicus. The experiment in a line: Toxicity in ovariectomized immatured Sprague-Dawley rat osteoporosis model assessed as effect on serum calcium level at 320 ng/kg, po once daily for 5 times per week for 4 weeks relative to control. The class given is organism-based. To be noted: in vivo, 0.00032 mg/kg, 672 h. In outline: as §2
The subject of data set [30] is Rattus norvegicus. In words: Toxicity in ovariectomized immatured Sprague-Dawley rat osteoporosis model assessed as effect on serum calcium level at 25 ng/kg, po once daily for 5 times per week for 4 weeks relative to control. To be noted: in vivo, 2.5e-05 mg/kg, 672 h. The format is organism-based. In outline:
as §2

The subject of data set [31] is Rattus norvegicus. The experiment in a line: Prevention of bone mineral density loss in ovariectomized immatured Sprague-Dawley rat osteoporosis model at 25 ng/kg, po once daily for 5 times per week for 4 weeks relative to control. The format is functional. In outline:
as §1

In data set [32] the test system is Rattus norvegicus. The experiment in a line: Toxicity in ovariectomized immatured Sprague-Dawley rat osteoporosis model assessed as effect on serum calcium level at 50 ng/kg, po once daily for 5 times per week for 4 weeks relative to control. The note with it: in vivo, 5e-05 mg/kg, 672 h. The format is organism-based. A digest of the protocol: as §2
Data set [33] has as its system Rattus norvegicus. In words: Prevention of bone mineral density loss in ovariectomized immatured Sprague-Dawley rat osteoporosis model at 50 ng/kg, po once daily for 5 times per week for 4 weeks relative to control. The format is functional. A digest of the protocol:
as §1

Experimental findings from ChEMBL document CHEMBL2346563, “A series of nonsecosteroidal vitamin D receptor agonists for osteoporosis therapy” (Bioorg Med Chem, 2013) are described below.

Molecules are shown by their SMILES.

For the compound `CCC(CC)(c1ccc(/C=C/C(O)(C(F)(F)F)C(F)(F)F)c(C)c1)c1ccc(-c2ccc(CC(=O)O)c(F)c2)c(C)c1`, the Activity result in data set [1] was “Dose-dependent effect”.

Take `CCC(CC)(c1ccc(/C=C/C(O)(C(F)(F)F)C(F)(F)F)c(C)c1)c1ccc(-c2ccc(CC(=O)O)cc2)c(C)c1`: the Activity was 89% in data set [2]; 6.9% in data set [3]; 0.6% in data set [4]; “Dose-dependent effect” in data set [1]; 47% in data set [5].

For `CCC(O)(/C=C/c1ccc(C(CC)(CC)c2ccc(-c3ccc(CC(=O)O)cn3)c(C)c2)cc1C)CC`, the Vd in data set [6] stood at 0.99 L/kg. The Activity entry in data set [7] is “Toxic”; in [10], 198%; in [4], -2.9%; in [12], “Dose-dependent effect”; in data set [5] it was 122%; in data set [13], “Non-toxic”. Moreover, the Activity in [14] is 2.2%; in data set [17] it was 172%; in data set [18], 8.4%; in [23], “Non-toxic”; in data set [24], “Non-toxic”; in [25] it was “Non-toxic”. Besides, the AUC(0-inf) is 1650 ng·h/mL in [8] and 1130 ng·h/mL in data set [22]. The MRT in data set [9] was 11.2 h; in [19] it was 28.3 h. The half-life in data set [11] was 8.5 h; in data set [21], 17.6 h. The compound further had a Cmax in data set [15] of 54 ng/mL. This compound also had a bioavailability in data set [16] of 95.1%. The same compound gave a clearance in data set [20] of 1.51 mL/min/kg.

`C=C1/C(=C\C=C2/CCC[C@]3(C)[C@@H]([C@H](C)CCCC(C)(C)O)CC[C@@H]23)C[C@@H](O)C[C@@H]1O` [CALCITRIOL]: the Activity was found to be 53% in data set [26]; 2.5% in data set [27]; 58% in data set [28]; 2.5% in [14]; 4% in [17]; 5.1% in data set [29].

As to `CCC(O)(/C=C/c1ccc(C(CC)(CC)c2ccc(-c3ccc(CC(=O)O)cc3)c(C)c2)cc1C)CC`, the Activity in data set [30] was 0.7%; in data set [1] it was “Dose-dependent effect”; in [31] it was 42%; in data set [32], 8.7%; in data set [33], 81%.

Broadly, the AUC(0-inf) is total exposure, with the tail of the curve extrapolated. In general, MRT refers to a mean duration of stay, worked out from the concentration-time curve. Usually half-life stands for the time needed for the level to fall by half in the phase considered. Higher therefore signals slow decline. A word on the Cmax: it is the maximum level reached in the sampled fluid or tissue. What is called bioavailability is dose-corrected exposure relative to a reference, in per cent. Low readings indicate poor availability, high ones good availability. For orientation: clearance means a measure of how efficiently the substance is removed, as volume per time. Low values mean a low capacity for elimination, high ones a high capacity for elimination.
